In brackets after ≈: the same amount, converted by molar mass.
What was measured:
Format in all cases: functional
[1] = test system: Pseudomonas aeruginosa; assay: Antimicrobial activity against Pseudomonas aeruginosa by broth microdilution method
Method in brief: (§1)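 Broth microdilution MIC following the NCCLS standard protocol, run in 96-well plates with 0.2 ml Mueller Hinton broth per well. Compounds were serially doubled from 0.5 to […] μg/ml, with ampicillin as reference. Inoculum was set to McFarland 0.5 turbidity, then diluted to about 5 × 10^5 cfu/ml per well. Plates included broth+inoculum and broth-only controls and were incubated overnight at 37 °C.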

[2] = test system: Staphylococcus aureus; assay: Antimicrobial activity against Staphylococcus aureus by broth microdilution method; method in brief: as §1
[3] = test system: Escherichia coli; assay: Antimicrobial activity against Escherichia coli by broth microdilution method; method in brief: as §1
[4] = test system: Staphylococcus epidermidis; assay: Antimicrobial activity against Staphylococcus epidermidis by broth microdilution method; method in brief: as §1

SMILES	MIC [1] [µg/mL]	MIC [2] [µg/mL]	MIC [3] [µg/mL]	MIC [4] [µg/mL]
CCOC(=O)C1=C(N)Oc2ccc(Sc3nc4ccccc4[nH]3)cc2C1c1ccc([N+](=O)[O-])cc1 (stereo not given)	8 (≈ 16.4 µM)	16 (≈ 32.8 µM)	16 (≈ 32.8 µM)	32 (≈ 65.5 µM)
N#CC1=C(N)Oc2ccc(Sc3nc4ccccc4s3)cc2C1c1ccc2c(c1)OCO2 (stereo not given)	8 (≈ 17.5 µM)	8 (≈ 17.5 µM)	1 (≈ 2.19 µM)	4 (≈ 8.74 µM)
N#CC1=C(N)Oc2ccc(Sc3nc4ccccc4s3)cc2C1c1cccs1 (stereo not given)	32 (≈ 76.3 µM)	2 (≈ 4.77 µM)	2 (≈ 4.77 µM)	64 (≈ 153 µM)
N#CC1=C(N)Oc2ccc(Sc3nc4ccccc4s3)cc2C1c1ccccc1 (stereo not given)	32 (≈ 77.4 µM)	4 (≈ 9.67 µM)	16 (≈ 38.7 µM)	8 (≈ 19.3 µM)
CCOC(=O)C1=C(N)Oc2ccc(Sc3nc4ccccc4[nH]3)cc2C1c1ccc(Cl)cc1 (stereo not given)	8 (≈ 16.7 µM)	32 (≈ 66.9 µM)	64 (≈ 134 µM)	64 (≈ 134 µM)
N#CC1=C(N)Oc2ccc(Sc3nc4ccccc4s3)cc2C1c1ccc2ccccc2c1 (stereo not given)	8 (≈ 17.3 µM)	16 (≈ 34.5 µM)	16 (≈ 34.5 µM)	32 (≈ 69 µM)
COc1ccc2[nH]c(Sc3ccc4c(c3)C(c3ccc([N+](=O)[O-])cc3)C(C#N)=C(N)O4)nc2c1 (stereo not given)	8 (≈ 17 µM)	16 (≈ 33.9 µM)	16 (≈ 33.9 µM)	16 (≈ 33.9 µM)
CCOC(=O)C1=C(N)Oc2ccc(Sc3nc4cc(OC)ccc4[nH]3)cc2C1c1cccc([N+](=O)[O-])c1 (stereo not given)	125 (≈ 241 µM)	125 (≈ 241 µM)	125 (≈ 241 µM)	125 (≈ 241 µM)
CCOC(=O)C1=C(N)Oc2ccc(Sc3nc4ccccc4[nH]3)cc2C1c1cccc([N+](=O)[O-])c1 (stereo not given)	32 (≈ 65.5 µM)	64 (≈ 131 µM)	32 (≈ 65.5 µM)	64 (≈ 131 µM)
N#CC1=C(N)Oc2ccc(Sc3nc4ccccc4s3)cc2C1c1cc2ccccc2nc1Cl (stereo not given)	16 (≈ 32.1 µM)	16 (≈ 32.1 µM)	16 (≈ 32.1 µM)	64 (≈ 128 µM)
CCOC(=O)C1=C(N)Oc2ccc(Sc3nc4ccccc4[nH]3)cc2C1c1cccs1 (stereo not given)	125 (≈ 278 µM)	125 (≈ 278 µM)	125 (≈ 278 µM)	125 (≈ 278 µM)
COc1ccc(C2C(C#N)=C(N)Oc3ccc(Sc4nc5ccccc5s4)cc32)cc1 (stereo not given)	2 (≈ 4.51 µM)	8 (≈ 18 µM)	32 (≈ 72.1 µM)	16 (≈ 36.1 µM)
N#CC1=C(N)Oc2ccc(Sc3nc4ccccc4s3)cc2C1c1ccc(Cl)cc1 (stereo not given)	16 (≈ 35.7 µM)	4 (≈ 8.93 µM)	32 (≈ 71.4 µM)	32 (≈ 71.4 µM)
COc1ccc2[nH]c(Sc3ccc4c(c3)C(c3cccs3)C(C#N)=C(N)O4)nc2c1 (stereo not given)	125 (≈ 289 µM)	250 (≈ 578 µM)	125 (≈ 289 µM)	250 (≈ 578 µM)
CCOC(=O)C1=C(N)Oc2ccc(Sc3nc4cc(OC)ccc4[nH]3)cc2C1c1ccc2c(c1)OCO2 (stereo not given)	125 (≈ 242 µM)	125 (≈ 242 µM)	125 (≈ 242 µM)	125 (≈ 242 µM)
CCOC(=O)C1=C(N)Oc2ccc(Sc3nc4cc(OC)ccc4[nH]3)cc2C1c1ccc(Cl)cc1 (stereo not given)	64 (≈ 126 µM)	32 (≈ 63 µM)	64 (≈ 126 µM)	64 (≈ 126 µM)
N#CC1=C(N)Oc2ccc(Sc3nc4ccccc4s3)cc2C1c1c[nH]c2ccccc12 (stereo not given)	16 (≈ 35.4 µM)	2 (≈ 4.42 µM)	0.5 (≈ 1.1 µM)	32 (≈ 70.7 µM)
N#CC1=C(N)Oc2ccc(Sc3nc4ccccc4[nH]3)cc2C1c1ccc(Cl)cc1 (stereo not given)	16 (≈ 37.1 µM)	16 (≈ 37.1 µM)	16 (≈ 37.1 µM)	16 (≈ 37.1 µM)
CCOC(=O)C1=C(N)Oc2ccc(Sc3nc4cc(OC)ccc4[nH]3)cc2C1c1ccc([N+](=O)[O-])cc1 (stereo not given)	32 (≈ 61.7 µM)	64 (≈ 123 µM)	64 (≈ 123 µM)	64 (≈ 123 µM)
CCOC(=O)C1=C(N)Oc2ccc(Sc3nc4cc(OC)ccc4[nH]3)cc2C1c1cccs1 (stereo not given)	125 (≈ 261 µM)	125 (≈ 261 µM)	125 (≈ 261 µM)	125 (≈ 261 µM)
